High-throughput results: PubChem BioAssay, The Scripps Research Institute Molecular Screening Center
HTRA1 inhibitor: inhibitors of human serine peptidase HTRA1; recombinant HTRA1, FP-rhodamine activity-based probe, fluorescence polarization; inhibition, % at 5.96 µM; 0.5% of 340,000 active; AID 504803; in the data active means inhibition above about 36%
PAFAH1B3 FP inh: inhibitors of human PAFAH1B3; recombinant PAFAH1B3, FP-rhodamine probe, fluorescence polarization; Q15102; inhibition, % at 3.39 µM; 0.28% of 340,000 active;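 active means inhibition above the screen-wide average of all tested compounds plus 3 SD, cut at about 25% in these data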
ABHD4 inh: ABHD4 (mouse) inhibition, primary FP screen; 0.54% of 370,000 active; Q8VD66; inhibition, % at 8.92 µM; purified mABHD4, FP-Rh probe fluorescence polarization;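 active means inhibition exceeding the mean over every tested compound plus 3 SD, cut at about 30% in these data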
Target sequence (Q8VD66 whole entry, looked up): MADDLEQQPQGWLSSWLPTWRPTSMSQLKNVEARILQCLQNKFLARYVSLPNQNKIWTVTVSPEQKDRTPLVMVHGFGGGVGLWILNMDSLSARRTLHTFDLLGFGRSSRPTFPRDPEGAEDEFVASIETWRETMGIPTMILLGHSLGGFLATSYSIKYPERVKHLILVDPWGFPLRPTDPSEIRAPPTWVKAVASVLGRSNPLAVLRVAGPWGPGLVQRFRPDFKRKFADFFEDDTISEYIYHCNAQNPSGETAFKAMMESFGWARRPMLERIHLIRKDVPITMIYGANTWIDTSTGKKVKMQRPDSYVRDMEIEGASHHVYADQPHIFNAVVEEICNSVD
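Assay system: mouse ABHD4 enzyme, wild type / Also added: fluorescent activity-based probe FP-Rh / Doses: single nominal dose of 8.92 µM, 0.89% DMSO final / Timing: 45 min compound pre-incubation plus 60 min probe step, 25 °C / Signal: FP readout, ex 525 nm / em 598 nm / Control set: S159A mutant/DMSO as 100%, compound-well median as 0%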
pPAFAH FP inh: pPAFAH (human) enzyme inhibition; 1.5% of 330,000 active; Q13093; AID 463082; recombinant pPAFAH, FP-rhodamine probe fluorescence polarization; inhibition, % at 3.39 µM;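 active means inhibition above the mean inhibition across the screen plus 3 SD, cut at about 25% in these data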;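 further: inhibitors block binding of the rhodamine activity-based probe so polarization drops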
PAFAH1B2 inh: inhibitors of human PAFAH1B2 | P68402 | recombinant PAFAH1B2, FP-rhodamine activity probe, fluorescence polarization | inhibition, % at 3.39 µM | 1.2% of 340,000 active;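 active means inhibition above the mean of all tested compounds plus 3 SD, cut at about 24% in these data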
Target sequence (P68402 whole entry, looked up): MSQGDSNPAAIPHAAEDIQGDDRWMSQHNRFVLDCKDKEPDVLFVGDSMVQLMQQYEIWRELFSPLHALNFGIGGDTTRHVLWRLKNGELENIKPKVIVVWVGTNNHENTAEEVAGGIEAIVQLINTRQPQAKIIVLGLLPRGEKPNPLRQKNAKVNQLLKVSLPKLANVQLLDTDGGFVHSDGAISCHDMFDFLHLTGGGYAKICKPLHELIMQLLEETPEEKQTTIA
PAFAH2 inh: PAFAH2 (human) inhibition; recombinant PAFAH2, FP-rhodamine activity probe, fluorescence polarization; 0.99% of 340,000 active; inhibition, % at 3.39 µM; AID 492956; Q99487;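 active means inhibition above the mean over all tested compounds plus 3 SD, cut at about 30% in these data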;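 further: inhibitors block probe labeling of enzyme so polarization drops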
mABHD4 conf: confirmation of mouse ABHD4 inhibitors | shares compounds with ABHD4 inh | purified mABHD4, FP-Rh probe fluorescence polarization | inhibition, % at 8.92 µM | 55% of 1,800 active | AID 720658;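 active means mean inhibition across replicates above the hit cutoff set in the primary screen, cut at about 30% in these data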
Large screens that a line does not name were inactive (follow-up assays come after a bar, where shown). The list is not random: actives were taken first. Their share in the collection is about 2.8%.

NC(=O)C1CCN(c2ncc(Br)cn2)CC1	none (no result: HTRA1 inhibitor, PAFAH1B3 FP inh, pPAFAH FP inh, PAFAH1B2 inh, PAFAH2 inh)
N#C/C(C(N)=O)=c1/ccc2c(c1)N1C3=C(CCCC3)CC3CCCCC31N=2 (stereo unspecified)	ABHD4 inh 49 (no result: HTRA1 inhibitor, PAFAH1B3 FP inh, PAFAH1B2 inh, PAFAH2 inh) | mABHD4 conf 49
Nc1[nH]c(C(=O)c2ccccc2)c(-c2ccc(Cl)cc2)c1C(=O)NCCc1c[nH]c2ccccc12	ABHD4 inh 31 (no result: HTRA1 inhibitor, PAFAH1B3 FP inh, pPAFAH FP inh, PAFAH1B2 inh, PAFAH2 inh) | mABHD4 conf inactive
Cc1ccc(CN2CCCCC(NC(=O)c3ccc(C)cc3)C2=O)cc1 (stereo unspecified)	none (no result: HTRA1 inhibitor, PAFAH1B3 FP inh, pPAFAH FP inh, PAFAH1B2 inh, PAFAH2 inh)
CCOC(=O)N1CCN(C(=O)C[C@H]2C[C@@]3(C(=O)OC)C(=C[C@H](C(C)C)O[C@@H]3C3CC3)N(Cc3ccco3)C2=O)CC1	none (no result: HTRA1 inhibitor, PAFAH1B3 FP inh, pPAFAH FP inh, PAFAH1B2 inh, PAFAH2 inh)
O=C(Nc1ncccc1O)c1c(O)c2ccccc2[nH]c1=O	ABHD4 inh 39 | mABHD4 conf inactive
Cc1cccc(C(=O)O/N=C(\N)c2ccc(Br)cc2)c1	none
Cc1cc(NCc2ccccn2)n2ncc(-c3ccc(Cl)cc3)c2n1	ABHD4 inh 48 (no result: HTRA1 inhibitor, PAFAH1B3 FP inh, PAFAH1B2 inh, PAFAH2 inh) | mABHD4 conf 64
CCN(CC)C(=O)CC[C@H]1CC[C@]2(CCCN(Cc3cccc4ccccc34)C2)O1	none (no result: HTRA1 inhibitor, PAFAH1B3 FP inh, pPAFAH FP inh, PAFAH1B2 inh, PAFAH2 inh)
O=C1NC(=O)C2(N1)C(=O)c1cccc3cccc2c13 (stereo unspecified)	ABHD4 inh 78 (no result: PAFAH1B3 FP inh, pPAFAH FP inh, PAFAH1B2 inh, PAFAH2 inh) | mABHD4 conf inactive
Cc1ccc(-n2c(Cc3cccs3)nnc2SCC(=O)Nc2ccccc2-c2ccccc2)cc1	none (no result: HTRA1 inhibitor, PAFAH1B3 FP inh, pPAFAH FP inh, PAFAH1B2 inh, PAFAH2 inh)
COC(=O)c1cc(-c2ccc(OC)c(OC)c2)c(=O)n2c1CCC2	none (no result: HTRA1 inhibitor, PAFAH1B3 FP inh, pPAFAH FP inh, PAFAH1B2 inh, PAFAH2 inh)
Cc1ccc(/C(N)=N/OC(=O)c2ccc3c(c2)OCO3)cc1	none
Oc1ccc(N=Cc2cc(Br)c(N3CCOCC3)o2)cc1	ABHD4 inh 42 | mABHD4 conf inactive
COC(=O)c1ccc2c(C3(c4c[nH]c5ccccc45)CCN(C(=O)OC(C)(C)C)CC3)c[nH]c2c1	none (no result: HTRA1 inhibitor, PAFAH1B3 FP inh, pPAFAH FP inh, PAFAH1B2 inh, PAFAH2 inh)
COc1ccc(N2CCN(c3ccc(NC(=O)/C=C\C(=O)O)cc3)CC2)cc1	ABHD4 inh 36 | mABHD4 conf inactive
CCC[C@H]1[C@@H](OC(=O)NCc2cccnc2)CC[C@@]23CCCN2C(=O)CCC[C@@H]13	none (no result: HTRA1 inhibitor, PAFAH1B3 FP inh, pPAFAH FP inh, PAFAH1B2 inh, PAFAH2 inh)
Cc1nn(CCC(=O)NNC(=O)Nc2ccccc2)c(C)c1[N+](=O)[O-]	none (no result: HTRA1 inhibitor, PAFAH1B3 FP inh, pPAFAH FP inh, PAFAH1B2 inh, PAFAH2 inh)
COc1ccc(Oc2c(Cl)cnn(-c3cc(C)cc(C)c3)c2=O)cc1	none (no result: HTRA1 inhibitor, PAFAH1B3 FP inh, pPAFAH FP inh, PAFAH1B2 inh, PAFAH2 inh)
Nc1[nH]c(C(=O)c2ccc(Br)cc2)c(-c2ccc3ccccc3c2)c1C(=O)NCCc1c[nH]c2ccccc12	ABHD4 inh 30 (no result: HTRA1 inhibitor, PAFAH1B3 FP inh, pPAFAH FP inh, PAFAH1B2 inh, PAFAH2 inh) | mABHD4 conf 35
Cc1ccc(S(=O)(=O)N/N=C/c2ccc(O)c(O)c2)cc1[N+](=O)[O-]	ABHD4 inh 40 | mABHD4 conf inactive
COC(=O)C(=O)C1CCc2c(Cl)cc(OC)c(OC)c2C1=O (stereo unspecified)	ABHD4 inh 52 (no result: pPAFAH FP inh) | mABHD4 conf inactive
NS(=O)(=O)c1ccc(CCNC(=S)NC2CCCC2)cc1	none
COc1ccc2c(c1)c(/C=N/Nc1nc3ccccc3[nH]1)c(C)n2C	ABHD4 inh 33 | mABHD4 conf 59
Nc1[nH]c(C(=O)c2ccccc2)c(-c2ccc(Cl)cc2Cl)c1C(=O)NCCc1c[nH]c2ccccc12	ABHD4 inh 33 (no result: HTRA1 inhibitor, PAFAH1B3 FP inh, pPAFAH FP inh, PAFAH1B2 inh, PAFAH2 inh) | mABHD4 conf inactive
Cn1cnc(S(=O)(=O)N2CCN(c3ccccc3)CC2)c1	none
O=C(O)c1ccc(N2CCN(c3ccc(Cl)cc3)CC2)c([N+](=O)[O-])c1	ABHD4 inh 38 | mABHD4 conf 47
O=C(O)/C=C/C(=O)Nc1ccc(O)cc1	ABHD4 inh 37 | mABHD4 conf inactive
Nc1[nH]c(C(=O)c2ccccc2)c(-c2cccc(C(F)(F)F)c2)c1C(=O)NCCc1c[nH]c2ccccc12	ABHD4 inh 31 (no result: HTRA1 inhibitor, PAFAH1B3 FP inh, pPAFAH FP inh, PAFAH1B2 inh, PAFAH2 inh) | mABHD4 conf inactive
CN(C(=S)Nc1cccnc1)c1ccc(O)cc1	ABHD4 inh 47, pPAFAH FP inh 29 | mABHD4 conf inactive
Cc1ccc(S(=O)(=O)Nc2nc3ccccc3s2)cc1	none
COc1cc([N+](=O)[O-])ccc1-c1ccc(/C=N/NC(=O)OC(C)(C)C)o1	none
CCCCOCCCNC(=O)C[C@@H]1C(=O)N(Cc2ccc(OC)cc2)C2=CCN(C(=O)OC(C)(C)C)C[C@]21C(=O)OCC	none (no result: HTRA1 inhibitor, PAFAH1B3 FP inh, pPAFAH FP inh, PAFAH1B2 inh, PAFAH2 inh)
O=C(NN=Cc1cccc(O)c1O)c1ccccc1	ABHD4 inh 39 (no result: HTRA1 inhibitor, PAFAH1B3 FP inh, pPAFAH FP inh, PAFAH1B2 inh, PAFAH2 inh) | mABHD4 conf inactive
COC(=O)C1CN(Cc2ccc(Cl)cc2)CCS(=O)(=O)N1Cc1cn(Cc2ccc(F)cc2)nn1 (stereo unspecified)	none (no result: HTRA1 inhibitor, PAFAH1B3 FP inh, pPAFAH FP inh, PAFAH1B2 inh, PAFAH2 inh)
Cc1ccc2c(c1)N1C(=O)c3ccccc3C1C1=C(CC(C)(C)CC1=O)N2 (stereo unspecified)	ABHD4 inh 30 | mABHD4 conf 46
